Active and inactive are the calls of the source. The calls are words filed in the database; no cut-off is given here.
Tests used:
[1] = target: Mitogen-activated protein kinase 9 (Homo sapiens) (UniProt P45984); assay: Inhibition of JNK2 at 10 uM
[2] = tested on: Platelet-derived growth factor receptor alpha (Homo sapiens), P16234 [T674I]; assay: Inhibition of PDGFRA T674I mutant at 10 uM
[3] = target: Cyclin-dependent kinase 5/CDK5 activator 1 (Homo sapiens) (UniProt Q00535+Q15078); assay: Inhibition of CDK5/P25 at 10 uM; assay type: protein-complex assay
[4] = target: NT-3 growth factor receptor (Homo sapiens) (UniProt Q16288); assay: Inhibition of NTRK3 at 10 uM
Liver microsomes = assay: Metabolic stability in rat liver microsomes; assay type: ADME, Microsome
Procedure, shortened: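 Rat liver microsomes (1 mg/ml protein) with 4µM compound in 50mM phosphate pH 7.2. Pre-incubated 5 min at 37.5 °C, then started with 2mM NADPH and run 1 h. Samples taken every 15 min, quenched in methanol with internal standard, analyzed by LC-MS. Duplicate runs alongside two control compounds of known half-life. Half-life reported.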

[5] = tested on: Platelet-derived growth factor receptor alpha (Homo sapiens), P16234 [V561D]; assay: Inhibition of PDGFRA V561D mutant at 10 uM
MDA-MB-231 = assay: Growth inhibition of human MDA-MB-231 cells after 72 hrs by ATPlite assay; assay type: functional; details: MDA-MB-231, 72 h
Procedure, shortened: (§1)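 Cells seeded at about 3000 per well, grown 24 h, then given fresh medium and test compound in triplicate at 0.5 to 100µM in DMSO (0.5% final). Exposure 72 h at 37 °C, 5% CO₂. Viability measured by ATPlite luminescence and normalized to DMSO-treated controls. GI50 obtained by curve fitting. HeLa cultured in DMEM/10% FBS; MCF7, MDA-MB-231 and PC3 cultured in RPMI+GlutaMAX/10% FBS.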

[6] = target: Phosphatidylinositol 4,5-bisphosphate 3-kinase catalytic subunit gamma isoform (Homo sapiens, UniProt P48736); assay: Inhibition of PI3Kgamma
Sequence of Phosphatidylinositol 4,5-bisphosphate 3-kinase catalytic subunit gamma isoform (P48736 whole entry, canonical isoform): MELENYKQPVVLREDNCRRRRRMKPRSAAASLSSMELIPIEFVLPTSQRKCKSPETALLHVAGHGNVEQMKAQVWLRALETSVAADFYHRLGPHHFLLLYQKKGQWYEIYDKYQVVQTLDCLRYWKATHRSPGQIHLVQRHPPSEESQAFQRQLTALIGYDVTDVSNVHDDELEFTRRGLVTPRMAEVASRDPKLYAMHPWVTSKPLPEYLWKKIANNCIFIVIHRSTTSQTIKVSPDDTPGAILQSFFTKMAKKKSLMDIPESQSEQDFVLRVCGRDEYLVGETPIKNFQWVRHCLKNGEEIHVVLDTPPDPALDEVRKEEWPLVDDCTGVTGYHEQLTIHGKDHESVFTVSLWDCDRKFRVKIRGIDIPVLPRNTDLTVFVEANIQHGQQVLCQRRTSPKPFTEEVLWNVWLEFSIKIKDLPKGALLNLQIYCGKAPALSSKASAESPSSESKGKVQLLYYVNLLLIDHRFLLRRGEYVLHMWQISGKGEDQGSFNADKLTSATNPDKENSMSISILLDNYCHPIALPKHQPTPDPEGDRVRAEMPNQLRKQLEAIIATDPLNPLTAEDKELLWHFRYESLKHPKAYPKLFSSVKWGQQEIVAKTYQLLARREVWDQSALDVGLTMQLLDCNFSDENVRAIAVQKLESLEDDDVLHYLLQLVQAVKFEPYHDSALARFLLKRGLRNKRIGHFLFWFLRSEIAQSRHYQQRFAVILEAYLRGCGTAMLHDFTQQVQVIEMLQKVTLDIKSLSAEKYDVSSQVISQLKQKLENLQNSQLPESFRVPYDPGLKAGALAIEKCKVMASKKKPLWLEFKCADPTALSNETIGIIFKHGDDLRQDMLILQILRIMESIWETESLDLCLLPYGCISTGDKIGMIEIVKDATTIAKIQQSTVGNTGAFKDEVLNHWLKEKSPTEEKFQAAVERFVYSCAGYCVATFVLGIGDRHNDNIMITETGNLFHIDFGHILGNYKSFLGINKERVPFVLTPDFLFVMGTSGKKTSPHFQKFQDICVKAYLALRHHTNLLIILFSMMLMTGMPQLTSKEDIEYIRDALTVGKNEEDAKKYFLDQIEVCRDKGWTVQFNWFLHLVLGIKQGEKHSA

[7] = target: Serine/threonine-protein kinase haspin (Homo sapiens) (UniProt Q8TF76); assay: Inhibition of GSG2 at 10 uM
U-87MG ATCC = assay: Growth inhibition of human U87 cells grown as spheroids assessed reduction in decrease in spheroid volumes reated consecutively for 6 days by hanging drop method; assay type: functional, cell-based
Procedure, shortened: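 U87 glioblastoma spheroids formed by hanging drop, 200 cells per 20 µl drop, inverted for 5 days in a humidity chamber. Spheroids moved onto 1% low-melt agarose-coated wells. Compound or DMSO added every 24 h for 6 days. Volume (µm³) calculated from length and width measured with an optical micrometer. Four independent experiments.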

[8] = target: Interleukin-1 receptor-associated kinase 1 (Homo sapiens) (UniProt P51617); assay: Inhibition of IRAK1 at 10 uM
[9] = tested on: Receptor-type tyrosine-protein kinase FLT3 (Homo sapiens), P36888 [D835Y]; assay: Inhibition of FLT3 D835Y mutant at 10 uM
[10] = target: Dual specificity protein kinase CLK2 (Homo sapiens) (UniProt P49760); assay: Inhibition of CLK2 at 10 uM
[11] = target: Vascular endothelial growth factor receptor 3 (Homo sapiens) (UniProt P35916); assay: Inhibition of FLT4 at 10 uM
Sequence of Vascular endothelial growth factor receptor 3 (Homo sapiens) (P35916 whole entry): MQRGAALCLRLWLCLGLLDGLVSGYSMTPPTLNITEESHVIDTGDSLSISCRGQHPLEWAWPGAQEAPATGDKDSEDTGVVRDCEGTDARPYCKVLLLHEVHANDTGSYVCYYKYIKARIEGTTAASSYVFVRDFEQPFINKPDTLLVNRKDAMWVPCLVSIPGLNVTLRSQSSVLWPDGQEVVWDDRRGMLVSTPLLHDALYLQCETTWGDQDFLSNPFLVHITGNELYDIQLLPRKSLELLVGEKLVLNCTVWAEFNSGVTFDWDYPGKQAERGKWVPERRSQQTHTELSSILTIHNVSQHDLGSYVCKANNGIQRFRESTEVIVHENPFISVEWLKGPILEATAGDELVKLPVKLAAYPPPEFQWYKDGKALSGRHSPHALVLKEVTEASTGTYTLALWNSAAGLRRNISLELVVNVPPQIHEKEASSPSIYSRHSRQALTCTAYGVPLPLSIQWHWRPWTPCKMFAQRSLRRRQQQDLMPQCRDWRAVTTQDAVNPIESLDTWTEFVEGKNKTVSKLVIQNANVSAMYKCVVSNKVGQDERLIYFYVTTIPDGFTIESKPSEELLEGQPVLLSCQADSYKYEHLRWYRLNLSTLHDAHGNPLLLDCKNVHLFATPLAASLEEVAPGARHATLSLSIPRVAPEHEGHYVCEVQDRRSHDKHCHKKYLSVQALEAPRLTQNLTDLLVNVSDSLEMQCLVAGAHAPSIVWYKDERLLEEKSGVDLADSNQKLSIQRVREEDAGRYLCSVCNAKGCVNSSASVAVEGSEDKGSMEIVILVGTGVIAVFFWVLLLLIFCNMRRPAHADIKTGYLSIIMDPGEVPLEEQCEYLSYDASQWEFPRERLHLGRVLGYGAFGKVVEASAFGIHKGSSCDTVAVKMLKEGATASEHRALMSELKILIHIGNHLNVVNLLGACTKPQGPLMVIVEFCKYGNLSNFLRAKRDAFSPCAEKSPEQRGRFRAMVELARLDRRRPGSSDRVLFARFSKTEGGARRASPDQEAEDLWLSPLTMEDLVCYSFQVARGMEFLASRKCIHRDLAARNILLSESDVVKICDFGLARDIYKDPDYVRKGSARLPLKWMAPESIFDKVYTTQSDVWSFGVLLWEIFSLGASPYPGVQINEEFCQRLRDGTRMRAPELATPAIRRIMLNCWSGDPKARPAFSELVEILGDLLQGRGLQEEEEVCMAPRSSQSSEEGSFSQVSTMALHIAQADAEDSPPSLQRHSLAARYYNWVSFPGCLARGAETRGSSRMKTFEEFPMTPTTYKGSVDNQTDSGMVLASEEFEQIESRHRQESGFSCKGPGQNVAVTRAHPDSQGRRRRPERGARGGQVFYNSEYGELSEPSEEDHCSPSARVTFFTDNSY

[12] = target: Receptor-type tyrosine-protein kinase FLT3 (Homo sapiens) (UniProt P36888); assay: Inhibition of FLT3 at 10 uM
PC-3 = assay: Growth inhibition of human PC3 cells after 72 hrs by ATPlite assay; assay type: functional; details: PC-3, 72 h; procedure, shortened: as §1
HeLa = assay: Growth inhibition of human HeLa cells after 72 hrs by ATPlite assay; assay type: functional; procedure, shortened: as §1
[13] = target: High affinity nerve growth factor receptor (Homo sapiens) (UniProt P04629); assay: Inhibition of NTRK1 at 10 uM
[14] = target: Misshapen-like kinase 1 (Homo sapiens) (UniProt Q8N4C8); assay: Inhibition of MINK1 at 10 uM
[15] = target: Inhibitor of nuclear factor kappa-B kinase subunit alpha (Homo sapiens) (UniProt O15111); assay: Inhibition of IKKalpha at 10 uM
[16] = target: Muscle, skeletal receptor tyrosine-protein kinase (Homo sapiens) (UniProt O15146); assay: Inhibition of MUSK at 10 uM
[17] = tested on: Proto-oncogene tyrosine-protein kinase receptor Ret (Homo sapiens), P07949 [Y791F]; assay: Inhibition of RET Y791F mutant at 10 uM
Sequence of Proto-oncogene tyrosine-protein kinase receptor Ret (Homo sapiens), P07949 [Y791F] (P07949 whole entry Y791F): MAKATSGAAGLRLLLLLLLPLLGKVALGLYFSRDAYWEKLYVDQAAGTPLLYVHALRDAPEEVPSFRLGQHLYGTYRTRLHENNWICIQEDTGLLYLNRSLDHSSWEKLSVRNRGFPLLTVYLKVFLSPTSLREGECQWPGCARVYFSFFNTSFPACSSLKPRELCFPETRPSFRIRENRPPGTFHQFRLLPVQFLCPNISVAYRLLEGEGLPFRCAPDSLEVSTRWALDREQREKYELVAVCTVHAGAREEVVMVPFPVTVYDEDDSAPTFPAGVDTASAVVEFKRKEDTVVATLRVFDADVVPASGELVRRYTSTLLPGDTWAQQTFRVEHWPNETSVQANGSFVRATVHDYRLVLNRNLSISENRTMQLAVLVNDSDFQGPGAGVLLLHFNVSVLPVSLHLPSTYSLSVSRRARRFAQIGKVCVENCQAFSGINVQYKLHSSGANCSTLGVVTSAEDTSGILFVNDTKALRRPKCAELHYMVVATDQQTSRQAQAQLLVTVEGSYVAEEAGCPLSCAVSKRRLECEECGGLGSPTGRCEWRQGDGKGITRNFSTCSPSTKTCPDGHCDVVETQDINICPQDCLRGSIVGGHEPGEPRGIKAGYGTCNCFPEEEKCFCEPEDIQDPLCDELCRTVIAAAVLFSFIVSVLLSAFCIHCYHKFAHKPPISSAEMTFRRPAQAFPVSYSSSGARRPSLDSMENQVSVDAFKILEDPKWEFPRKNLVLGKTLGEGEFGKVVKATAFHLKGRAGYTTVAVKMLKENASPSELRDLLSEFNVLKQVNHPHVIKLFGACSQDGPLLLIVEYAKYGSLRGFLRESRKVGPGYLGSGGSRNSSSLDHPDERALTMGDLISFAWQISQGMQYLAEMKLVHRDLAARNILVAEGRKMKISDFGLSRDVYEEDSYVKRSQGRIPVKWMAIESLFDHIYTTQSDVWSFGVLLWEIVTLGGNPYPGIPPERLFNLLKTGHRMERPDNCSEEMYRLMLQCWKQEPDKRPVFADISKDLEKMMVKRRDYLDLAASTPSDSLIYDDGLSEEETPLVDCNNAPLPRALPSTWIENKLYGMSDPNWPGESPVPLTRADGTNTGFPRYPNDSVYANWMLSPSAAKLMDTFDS

[18] = target: Tyrosine-protein kinase SYK (Homo sapiens) (UniProt P43405); assay: Inhibition of SYK at 10 uM
[19] = Inhibition of DNA-PK at 10 uM
[20] = target: Mitogen-activated protein kinase kinase kinase kinase 4 (Homo sapiens) (UniProt O95819); assay: Inhibition of MAP4K4 at 10 uM
[21] = target: Mitogen-activated protein kinase 8 (Homo sapiens) (UniProt P45983); assay: Inhibition of JNK1 at 10 uM
Sequence of Mitogen-activated protein kinase 8 (Homo sapiens) (P45983 whole entry): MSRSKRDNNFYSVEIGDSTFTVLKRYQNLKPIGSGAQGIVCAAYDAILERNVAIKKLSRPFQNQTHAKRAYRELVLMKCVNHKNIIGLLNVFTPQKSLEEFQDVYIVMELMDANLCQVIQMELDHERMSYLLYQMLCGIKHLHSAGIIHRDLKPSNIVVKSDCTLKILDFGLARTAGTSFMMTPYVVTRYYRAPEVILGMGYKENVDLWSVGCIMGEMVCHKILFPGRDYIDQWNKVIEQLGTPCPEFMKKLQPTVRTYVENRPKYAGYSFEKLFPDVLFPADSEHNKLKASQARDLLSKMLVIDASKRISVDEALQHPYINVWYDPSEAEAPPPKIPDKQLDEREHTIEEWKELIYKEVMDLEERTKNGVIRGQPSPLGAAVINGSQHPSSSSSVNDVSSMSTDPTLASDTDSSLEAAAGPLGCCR

Plasma = assay: Metabolic stability in rat plasma assessed as compound remaining at 1 uM after 60 mins by Lc/Ms method; assay type: ADME, cell-free; details: 1 h
Procedure, shortened: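 Compound at 1 µM (2.5% DMSO final) in fresh rat plasma at 37 °C. Stopped at 0, 30 and 60 min with two volumes methanol plus internal standard, then LC-MS. Percent parent remaining relative to 0 min, from peak area ratios to internal standard. Duplicate runs, with a plasma-labile positive control.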

[22] = target: RAC-alpha serine/threonine-protein kinase (Homo sapiens) (UniProt P31749); assay: Inhibition of AKT1 by biochemical assay
Sequence of RAC-alpha serine/threonine-protein kinase (Homo sapiens) (P31749 whole entry): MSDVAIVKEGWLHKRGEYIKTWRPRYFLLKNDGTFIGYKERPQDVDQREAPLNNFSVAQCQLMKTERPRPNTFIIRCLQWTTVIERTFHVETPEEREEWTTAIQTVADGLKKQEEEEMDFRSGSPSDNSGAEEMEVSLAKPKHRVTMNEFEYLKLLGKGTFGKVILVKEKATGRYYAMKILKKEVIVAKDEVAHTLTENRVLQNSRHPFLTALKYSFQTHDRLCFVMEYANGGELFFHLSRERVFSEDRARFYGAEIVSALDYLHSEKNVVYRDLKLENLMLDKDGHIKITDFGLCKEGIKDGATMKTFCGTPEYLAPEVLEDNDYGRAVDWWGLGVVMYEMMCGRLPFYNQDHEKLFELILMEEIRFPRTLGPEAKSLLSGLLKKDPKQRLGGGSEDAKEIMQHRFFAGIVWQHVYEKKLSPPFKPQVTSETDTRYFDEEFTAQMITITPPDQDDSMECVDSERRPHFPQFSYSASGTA

[23] = target: BDNF/NT-3 growth factors receptor (Homo sapiens) (UniProt Q16620); assay: Inhibition of NTRK2 at 10 uM
[24] = tested on: Proto-oncogene tyrosine-protein kinase receptor Ret (Homo sapiens), P07949 [V804L]; assay: Inhibition of RET V804L mutant at 10 uM
Sequence of Proto-oncogene tyrosine-protein kinase receptor Ret (Homo sapiens), P07949 [V804L] (P07949 whole entry V804L): as the sequence (P07949 whole entry Y791F) above, with F791Y, V804L counted along it

[25] = target: MAP/microtubule affinity-regulating kinase 4 (Homo sapiens) (UniProt Q96L34); assay: Inhibition of MARK4 at 10 uM

Sequence of Mitogen-activated protein kinase 9 (Homo sapiens) (P45984 whole entry, looked up): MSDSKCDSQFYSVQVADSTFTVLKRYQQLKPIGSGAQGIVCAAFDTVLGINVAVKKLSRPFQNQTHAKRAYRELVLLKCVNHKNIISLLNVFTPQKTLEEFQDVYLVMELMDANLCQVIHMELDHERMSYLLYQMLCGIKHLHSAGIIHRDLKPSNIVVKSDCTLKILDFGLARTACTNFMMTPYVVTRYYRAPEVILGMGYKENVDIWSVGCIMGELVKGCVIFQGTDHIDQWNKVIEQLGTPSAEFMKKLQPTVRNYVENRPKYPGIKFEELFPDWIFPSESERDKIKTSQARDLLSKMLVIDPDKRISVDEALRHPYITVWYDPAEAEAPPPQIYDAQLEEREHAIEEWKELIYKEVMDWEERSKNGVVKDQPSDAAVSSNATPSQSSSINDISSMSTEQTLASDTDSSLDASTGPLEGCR

inhibition [1]: > 50% | inhibition [2]: > 50% | inhibition [3]: > 50% | inhibition [4]: > 50% | t1/2 (Liver microsomes): 35 min | inhibition [5]: > 50% | GI50 (MDA-MB-231): 7.84 µM | IC50 [6]: 40 µM | inhibition [7]: > 50% | inhibition [8]: > 50% | inhibition [9]: > 50% | inhibition [10]: > 50% | inhibition [11]: > 50% | inhibition [12]: > 50% | GI50 (PC-3): 2.43 µM | GI50 (HeLa): 2.53 µM | inhibition [13]: > 50% | inhibition [14]: > 50% | inhibition [15]: > 50% | inhibition [16]: > 50% | inhibition [17]: > 50% | inhibition [18]: > 50% | inhibition [19]: > 50% | inhibition [20]: > 50% | inhibition [21]: > 50% | Stability (Plasma): 97% | inhibition [22]: inactive | inhibition [23]: > 50% | inhibition [24]: > 50% | inhibition [25]: > 50%
SMILES: C(#Cc1n[nH]c2ccccc12)c1ccncc1
growth inhibition (GI) (U-87MG ATCC): Active

— ChEMBL document CHEMBL1629532, “Design, synthesis, and structure-activity relationships of 3-ethynyl-1H-indazoles as inhibitors of the phosphatidylinositol 3-kinase signaling pathway” (J Med Chem, 2010)
